Measured values reported in ChEMBL document CHEMBL4270573, “Novel nicotinoyl pyrazoline derivates bearing N-methyl indole moiety as antitumor agents: Design, synthesis and evaluation” (Eur J Med Chem, 2018).
Activity calls are given as the source filed them. The rule behind the calls is not given here.

How the values were obtained:
HeLa [1] = assay: Cell cycle arrest in human HeLa cells assessed as accumulation at G2/M phase at 0.080 uM after 24 hrs by propidium iodide staining based flow cytometric analysis (reference value: 17.72%); format: functional
In short: (§1)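 HepG2 and HeLa cells were exposed to 0, 0.020, 0.040, 0.060, 0.080 or 0.10 µM for 6, 12 or 24 h. DNA content was stained with propidium iodide and analysed by flow cytometry to give the percentage of cells in G0/G1, S and G2/M phases; sub-G1 cells were also recorded.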

HepG2 [2] = assay: Induction of apoptosis in human HepG2 cells assessed as late apoptotic cells at 0.060 uM after 24 hrs by Annexin V-FITC/propidium iodide staining based flow cytometric analysis (reference value: 2.93%); format: functional
In short: (§2)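 HepG2 and HeLa cells were exposed to 0, 0.02, 0.040, 0.060, 0.080 and 0.10 µM for 6, 12 and 24 h. Cells were double-stained with Annexin V-FITC/PI and read by flow cytometry. Apoptotic rate was the percentage of FITC-positive cells, counting early plus late apoptotic.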

Mus musculus [3] = assay: Hepatotoxicity in nude mouse xenografted with human HeLa cells assessed as edema in liver at 10 to 20 mg/kg, ip after 14 days by hematoxylin and eosin staining based microscopic analysis; format: toxicity, organism-based; conditions: in vivo, 336 h
In short: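 HeLa xenograft nude mice with tumours near 100 mm³, randomised to four groups of 28 mice in total. Dosing was intraperitoneal: vehicle, CA-4 10 mg/kg, or test compound at 10 or 20 mg/kg, continued for 14 days. Heart, liver, kidney and spleen were then H&E-stained and examined for inflammatory infiltration, edema, necrosis and cell morphology.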

HepG2 [4] = assay: Induction of apoptosis in human HepG2 cells assessed as necrotic cells at 0.060 uM after 24 hrs by Annexin V-FITC/propidium iodide staining based flow cytometric analysis (reference value: 0.270%); format: functional; in short: as §2
[5] = Selectivity index, ratio of CC50 for HEK293T cells to GI50 for human HepG2 cells; format: toxicity; conditions: HEK293T cells and HepG2 cells, read-out: Selectivity Index
In short: (§3)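 Ratio CC50/GI50: CC50 is the concentration reducing non-tumour 293T cell proliferation by 50%; GI50 is the concentration reducing cancer cell proliferation by 50%.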

HepG2 [6] = assay: Cell cycle arrest in human HepG2 cells assessed as accumulation at S phase at 0.080 uM after 24 hrs by propidium iodide staining based flow cytometric analysis (reference value: 20.40%); format: functional; in short: as §1
HeLa [7] = assay: Induction of apoptosis in human HeLa cells assessed as necrotic cells at 0.020 uM after 24 hrs by Annexin V-FITC/propidium iodide staining based flow cytometric analysis (reference value: 0.242%); format: functional; in short: as §2
HeLa [8] = assay: Antitumor activity against human HeLa cells xenografted in nude mouse assessed as tumor weight at 20 mg/kg, ip after 14 days (reference value: 1.54 g); format: functional
HeLa [9] = assay: Cell cycle arrest in human HeLa cells assessed as accumulation at G0/G1 phase at 0.040 uM after 24 hrs by propidium iodide staining based flow cytometric analysis (reference value: 66.26%); format: functional; in short: as §1
HeLa [10] = assay: Cell cycle arrest in human HeLa cells assessed as accumulation at G0/G1 phase at 0.080 uM after 24 hrs by propidium iodide staining based flow cytometric analysis (reference value: 66.26%); format: functional; in short: as §1
HeLa [11] = assay: Induction of apoptosis in human HeLa cells assessed as viable cells at 0.060 uM after 24 hrs by Annexin V-FITC/propidium iodide staining based flow cytometric analysis (reference value: 88.6%); format: functional; conditions: read-out: Activity; in short: as §2
[12] = Selectivity index, ratio of CC50 for HEK293T cells to GI50 for human MCF7 cells; format: toxicity; conditions: HEK293T cells and MCF7 cells, read-out: Selectivity Index; in short: as §3
HepG2 [13] = assay: Cell cycle arrest in human HepG2 cells assessed as accumulation at G0/G1 phase at 0.10 uM after 24 hrs by propidium iodide staining based flow cytometric analysis (reference value: 55.63%); format: functional; in short: as §1
HeLa [14] = assay: Antitumor activity against human HeLa cells xenografted in nude mouse assessed as tumor weight at 10 mg/kg, ip after 14 days (reference value: 1.54 g); format: functional
Mus musculus [15] = assay: Toxicity in nude mouse xenografted with human HeLa cells assessed as change in mouse heart weight at 10 to 20 mg/kg, ip after 14 days; format: organism-based; conditions: in vivo, 336 h
HepG2 [16] = assay: Induction of apoptosis in human HepG2 cells assessed as early apoptotic cells at 0.080 uM after 24 hrs by Annexin V-FITC/propidium iodide staining based flow cytometric analysis (reference value: 2.31%); format: functional; in short: as §2
HeLa [17] = assay: Induction of apoptosis in human HeLa cells assessed as late apoptotic cells at 0.080 uM after 24 hrs by Annexin V-FITC/propidium iodide staining based flow cytometric analysis (reference value: 4.98%); format: functional; in short: as §2
[18] = Selectivity index, ratio of CC50 for HEK293T cells to GI50 for human A549 cells; format: toxicity; conditions: HEK293T cells and A549 cells, read-out: Selectivity Index; in short: as §3
HeLa [19] = assay: Induction of apoptosis in human HeLa cells assessed as viable cells at 0.020 uM after 24 hrs by Annexin V-FITC/propidium iodide staining based flow cytometric analysis (reference value: 88.6%); format: functional; conditions: read-out: Activity; in short: as §2
Mus musculus [20] = assay: Cardiotoxicity in nude mouse xenografted with human HeLa cells assessed as edema in heart at 10 to 20 mg/kg, ip after 14 days by hematoxylin and eosin staining based microscopic analysis; format: toxicity, organism-based; conditions: in vivo, 336 h
In short: (§4)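 Excised tumours and heart, liver, kidney and spleen were H&E-stained and examined microscopically. Tumour scoring covered cell arrangement and necrosis. Organ scoring covered inflammatory infiltration, edema, necrosis and cell morphology.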

HeLa [21] = assay: Induction of apoptosis in human HeLa cells assessed as late apoptotic cells at 0.020 uM after 24 hrs by Annexin V-FITC/propidium iodide staining based flow cytometric analysis (reference value: 4.98%); format: functional; in short: as §2
HepG2 [22] = assay: Induction of apoptosis in human HepG2 cells assessed as late apoptotic cells at 0.080 uM after 24 hrs by Annexin V-FITC/propidium iodide staining based flow cytometric analysis (reference value: 2.93%); format: functional; in short: as §2
HepG2 [23] = assay: Cell cycle arrest in human HepG2 cells assessed as accumulation at S phase at 0.040 uM after 24 hrs by propidium iodide staining based flow cytometric analysis (reference value: 20.40%); format: functional; in short: as §1
HeLa [24] = assay: Antitumor activity against human HeLa cells xenografted in nude mouse assessed as necrosis of tumor cells at 10 to 20 mg/kg, ip after 14 days by hematoxylin and eosin staining based microscopic analysis; format: functional, organism-based; in short: as §4
HeLa [25] = assay: Induction of apoptosis in human HeLa cells assessed as late apoptotic cells at 0.10 uM after 24 hrs by Annexin V-FITC/propidium iodide staining based flow cytometric analysis (reference value: 4.98%); format: functional; in short: as §2
HeLa [26] = assay: Induction of apoptosis in human HeLa cells assessed as viable cells at 0.040 uM after 24 hrs by Annexin V-FITC/propidium iodide staining based flow cytometric analysis (reference value: 88.6%); format: functional; conditions: read-out: Activity; in short: as §2
HepG2 [27] = assay: Induction of apoptosis in human HepG2 cells assessed as viable cells at 0.060 uM after 24 hrs by Annexin V-FITC/propidium iodide staining based flow cytometric analysis (reference value: 94.5%); format: functional; conditions: HepG2, 24 h, read-out: Activity; in short: as §2
Mus musculus [28] = assay: Toxicity in nude mouse xenografted with human HeLa cells assessed as morphological changes in spleen cells at 10 to 20 mg/kg, ip after 14 days by hematoxylin and eosin staining based microscopic analysis; format: organism-based; conditions: in vivo, 336 h

Q: What does the source list for `COc1cccc(C2=NN(C(=O)c3ccc(C)nc3)C(c3cn(C)c4ccc(OC)cc34)C2)c1` (stereo not drawn)?
A: Activity (HeLa [1]): 71.2%; Activity (HepG2 [2]): 4.9%; Activity (Mus musculus [3]): Non-Toxic; Activity (HepG2 [4]): 1.45%; selectivity ratio [5]: 3 to 10; Activity (HepG2 [6]): 28.38%; Activity (HeLa [7]): 0.12%; Activity (HeLa [8]): 0.53 g; Activity (HeLa [9]): 49.63%; Activity (HeLa [10]): 5.36%; viability at 0.06 µM (HeLa [11]): 66.9%; selectivity ratio [12]: 3 to 10; Activity (HepG2 [13]): 8.57%; Activity (HeLa [14]): 0.91 g; Activity (Mus musculus [15]): Non-Toxic; Activity (HepG2 [16]): 9.61%; Activity (HeLa [17]): 7.03%; selectivity ratio [18]: 3 to 10; viability at 0.02 µM (HeLa [19]): 88.7%; Activity (Mus musculus [20]): Non-Toxic; Activity (HeLa [21]): 7.98%; Activity (HepG2 [22]): 6.01%; Activity (HepG2 [23]): 21.59%; Activity (HeLa [24]): Active; Activity (HeLa [25]): 8.26%; viability at 0.04 µM (HeLa [26]): 84.5%; viability at 0.06 µM (HepG2 [27]): 85.7%; Activity (Mus musculus [28]): Non-Toxic
